ChEMBL document CHEMBL2311482, “Antiproliferative and apoptotic effects of compounds from the flower of Mammea siamensis (Miq.) T. Anders. on human cancer cell lines” (Bioorg Med Chem Lett, 2013)
pIC50: −log10 of the molar value. The source made the active and inactive calls. The rule behind the calls is not given here.

Experiments:
[1] = system: HCT-15; experiment: Cytotoxicity against human HCT15 cells assessed as cell viability after 24 hrs by MTT assay; assay type: functional, cell-based; settings: HCT-15, 24 h
Procedure, shortened: (§1)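 Cells exposed to compounds at 3.125 to 50 µM for 24 h; proliferation read by MTT assay; IC50 (µM) reported. Panel: leukemia lines HL-60, U937, THP-1, Jurkat; stomach KATO III; colon HCT-15; hepatoma HepG2; normal skin fibroblasts NB1RGB and HF-19.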

[2] = system: HepG2; experiment: Cytotoxicity against human HepG2 cells assessed as cell viability after 24 hrs by MTT assay; assay type: functional, cell-based; settings: HepG2, 24 h; procedure, shortened: as §1
[3] = system: HL-60; experiment: Induction of apoptosis in human HL60 cells assessed as DNA fragmentation at 12.5 uM after 24 hrs by agarose gel electrophoresis; assay type: functional, cell-based
Procedure, shortened: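 HL-60 cells treated with 12.5 µM compound for 24 h; DNA extracted and laddering resolved by agarose gel electrophoresis against a 100 bp marker; representative of three independent experiments.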

[4] = Cytotoxicity against human KATO III cells assessed as cell viability after 24 hrs by MTT assay; assay type: functional, cell-based; procedure, shortened: as §1
[5] = system: Jurkat; experiment: Cytotoxicity against human Jurkat cells assessed as cell viability after 24 hrs by MTT assay; assay type: functional, cell-based; procedure, shortened: as §1
[6] = system: U-937; experiment: Cytotoxicity against human U937 cells assessed as cell viability after 24 hrs by MTT assay; assay type: functional, cell-based; settings: U-937, 24 h; procedure, shortened: as §1
[7] = system: THP-1; experiment: Cytotoxicity against human THP1 cells assessed as cell viability after 24 hrs by MTT assay; assay type: functional, cell-based; settings: THP-1, 24 h; procedure, shortened: as §1
[8] = system: HL-60; experiment: Cytotoxicity against human HL60 cells assessed as cell viability after 24 hrs by MTT assay; assay type: functional, cell-based; settings: HL-60, 24 h; procedure, shortened: as §1
[9] = Cytotoxicity against human NB1RGB cells assessed as cell viability after 24 hrs by MTT assay; assay type: cell-based; procedure, shortened: as §1
[10] = Cytotoxicity against human HF19 cells assessed as cell viability after 24 hrs by MTT assay; assay type: cell-based; settings: HF19, 24 h; procedure, shortened: as §1
[11] = system: HL-60; experiment: Induction of apoptosis in human HL60 cells assessed as chromatin condensation at 12.5 uM after 24 hrs by Hoechst 33258 staining-based fluorescent microscopy; assay type: functional, cell-based
Procedure, shortened: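 Nuclear morphology: HL-60 cells treated 24 h with 12.5 µM compound, stained with Hoechst 33258, and viewed by fluorescence microscopy at ×400; representative of three independent experiments.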

[12] = system: HL-60; experiment: Induction of apoptosis in human HL60 cells assessed as activation of caspase 3 at 12.5 uM by Western blot analysis; assay type: functional, cell-based; settings: TDE = time-dependent effect
Procedure, shortened: (§2)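 HL-60 cells given 12.5 µM compound for 6–24 h, then lysed; caspase-3 and PARP (cleavage) probed by Western blot with β-actin as loading control; representative of three independent experiments.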

[13] = system: HL-60; experiment: Induction of apoptosis in human HL60 cells assessed as DNA fragmentation at 12.5 uM by agarose gel electrophoresis; assay type: functional, cell-based; settings: TDE = time-dependent effect
Procedure, shortened: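 Time course: HL-60 cells exposed to 12.5 µM compound for 6–24 h; DNA fragmentation assessed by agarose gel electrophoresis; representative of three independent experiments.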

[14] = system: HL-60; experiment: Induction of apoptosis in human HL60 cells assessed as DNA fragmentation at 12.5 uM after 24 hrs by agarose gel electrophoresis in presence of caspase inhibitior Z-VAD-FMK and Z-DEVD-FMK; assay type: functional, cell-based
Procedure, shortened: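 HL-60 cells pretreated 1 h with 50 µM caspase inhibitor (z-VAD-FMK, broad; z-DEVD-FMK, caspase-3), then given 12.5 µM compound for 24 h; DNA fragmentation by agarose gel electrophoresis; representative of three independent experiments.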

[15] = system: HL-60; experiment: Induction of apoptosis in human HL60 cells assessed as PARP cleavage at 12.5 uM by Western blot analysis; assay type: functional, cell-based; settings: TDE = time-dependent effect; procedure, shortened: as §2

SMILES | pIC50 [1] | pIC50 [2] | Activity [3] | pIC50 [4] | pIC50 [5] | pIC50 [6] | pIC50 [7] | pIC50 [8] | pIC50 [9] | pIC50 [10] | Activity [11] | Activity [12] | Activity [13] | Activity [14] | Activity [15]
O=c1cc(-c2ccc(O)cc2)oc2cc(O)c([C@@H]3O[C@H](CO)[C@@H](O)[C@H](O)[C@H]3O)c(O)c12 [ISOVITEXIN] | < 4.30 | < 4.30 | inactive | < 4.30 | < 4.30 | < 4.30 | < 4.30 | < 4.30 | < 4.30 | < 4.30 |  |  |  |  | 
O=c1cc(-c2ccc(O)c(-c3c(O)cc(O)c4c(=O)cc(-c5ccc(O)cc5)oc34)c2)oc2cc(O)cc(O)c12 [AMENTOFLAVONE] | < 4.30 | < 4.30 | inactive | < 4.30 | < 4.30 | < 4.30 | < 4.30 | < 4.30 | < 4.30 | < 4.30 |  |  |  |  | 
CCC(C)C(=O)c1c(O)c2c(c3c([C@@H](O)CC)cc(=O)oc13)OC(C(C)(C)O)C2 (some centres not stated) | < 4.30 | < 4.30 | inactive | < 4.30 | < 4.30 | 4.48 | 4.39 | 4.54 | < 4.30 | < 4.30 |  |  |  |  | 
CCCC(=O)c1c2c(c3oc(=O)cc(CCC)c3c1O)C=CC(C)(C)O2 | < 4.30 | < 4.30 | inactive | < 4.30 | < 4.30 | 4.32 | < 4.30 | 4.43 | < 4.30 | < 4.30 |  |  |  |  | 
CCC(C)C(=O)c1c(O)c(CC=C(C)C)c(O)c2c([C@@H](O)CC)cc(=O)oc12 (some centres not stated) | < 4.30 | < 4.30 | Active | 4.62 | 4.53 | 4.73 | 5.03 | 4.86 | < 4.30 | < 4.30 | Active |  |  |  | 
CCC(C)C(=O)c1c(O)c(C/C=C(\C)CCC=C(C)C)c(O)c2c([C@@H](O)CC)cc(=O)oc12 (some centres not stated) [SURANGIN C] | < 4.30 | < 4.30 | Active | 4.97 | 4.64 | 4.56 | 4.67 | 4.88 | < 4.30 | < 4.30 | Active |  |  |  | 
CCCC(=O)c1c(O)c(C/C=C(\C)CCC=C(C)C)c(O)c2c([C@@H](O)CC)cc(=O)oc12 [KAYEASSAMIN A] | < 4.30 | < 4.30 | Active | 4.92 | 4.70 | 4.70 | 4.78 | 4.93 | < 4.30 | < 4.30 | Active | tde | tde | inactive | tde
